Data set [1] relates to Influenza A virus. The data set can be described thus: Antiviral activity against Influenza A virus (A/udorn/307/1972 H3N2) infected in MDCK cells assessed as inhibition of viral replication at 4 to 8 uM after 24 to 48 hrs by hemagglutination assay. Format: functional, organism-based. An outline of the steps: (§1)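 MDCK cells infected with Ud virus at moi 0.001 PFU/cell. After 1 h adsorption, compound was added at 4 or 8 μM in medium containing 1% DMSO. Medium aliquots were taken at 24, 36 and 48 h and assayed for hemagglutinin (HA) titre. Infected cells without inhibitor served as the control.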

Data set [2] deals with Influenza A virus. Kind of data set: Antiviral activity against Influenza A virus (A/udorn/307/1972 H3N2) infected in MDCK cells assessed as reduction in viral RNA titer up to 6.5 hrs by RT-qPCR analysis. Format: functional, organism-based. Background: Real-time PCR tracks product formation cycle by cycle.
Data set [3] concerns MDCK. The data set can be described thus: Cytotoxicity against MDCK cells infected with Influenza A virus (A/udorn/307/1972 H3N2) at 4 uM after 24 to 48 hrs by CellTiter-Glo cell viability assay. It is filed as cell-based, Canis lupus familiaris. To be noted: dog. An outline of the steps: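 CellTiter-Glo ATP luminescence was measured in MDCK cells infected with Ud virus at low multiplicity, with or without 4 μM compound. Cells were lysed at several times over the 48 h infection.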

The subject of data set [4] is Influenza A virus. Kind of data set: Antiviral activity against Influenza A virus (A/udorn/307/1972 H3N2) infected in MDCK cells assessed as reduction in viral RNA titer at 4 to 8 uM after 24 to 48 hrs by RT-qPCR analysis relative to control. It is filed as functional. An outline of the steps:
(§2)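 Infection was the same: MDCK, Ud virus at moi 0.001 PFU/cell, 1 h adsorption, then compound at 4 or 8 μM in 1% DMSO medium. Supernatant was sampled at 24, 36 and 48 h. Neuraminidase-segment vRNA was reverse transcribed in duplicate (forward primer 1.25 μM, 12 h, 37 C), then amplified by probe qPCR in duplicate (primers 0.8 μM, probe 0.24 μM, 50 cycles). Results were normalized to the start of infection.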

Data set [5] deals with Influenza A virus. The data set can be described thus: Antiviral activity against Influenza A virus (A/udorn/307/1972 H3N2) infected in MDCK cells assessed as inhibition of viral replication at 4 uM after 48 hrs by hemagglutination assay. It is filed as functional, organism-based. The essentials:
as §1

Data set [6] concerns Influenza A virus. The data set can be described thus: Antiviral activity against Influenza A virus (A/udorn/307/1972 H3N2) infected in MDCK cells assessed as reduction in viral RNA titer at 8 uM after 24 to 48 hrs by RT-qPCR analysis. Format: functional, organism-based. The essentials:
as §2

In data set [7] the test system is Influenza A virus. The data set can be described thus: Antiviral activity against Influenza A virus (A/udorn/307/1972 H3N2) infected in MDCK cells assessed as inhibition of viral replication at 8 uM after 24 to 48 hrs by hemagglutination assay. Format: functional, organism-based. An outline of the steps:
as §1

In data set [8] the test system is Influenza A virus. The data set can be described thus: Antiviral activity against Influenza A virus (A/udorn/307/1972 H3N2) infected in MDCK cells assessed as reduction in viral RNA titer at 4 uM after 48 hrs by RT-qPCR analysis. It is filed as functional, organism-based. An outline of the steps: as §2
The test system of data set [9] is Influenza A virus. The data set can be described thus: Antiviral activity against Influenza A virus (A/udorn/307/1972 H3N2) infected in MDCK cells assessed as inhibition of viral replication at 4 to 8 uM after 24 hrs by hemagglutination assay. It is filed as functional, organism-based. An outline of the steps:
as §1

Data set [10] deals with Influenza A virus. Kind of data set: Antiviral activity against Influenza A virus (A/udorn/307/1972 H3N2) infected in MDCK cells assessed as reduction in viral RNA titer at 4 to 8 uM after 24 hrs by RT-qPCR analysis. It is filed as functional, organism-based. The essentials: as §2
The test system of data set [11] is Influenza A virus. The data set can be described thus: Antiviral activity against Influenza A virus (A/udorn/307/1972 H3N2) infected in MDCK cells assessed as inhibition of viral replication at 4 uM after 36 to 48 hrs by hemagglutination assay. Format: functional, organism-based. An outline of the steps:
as §1

The test system of data set [12] is Influenza A virus. Kind of data set: Antiviral activity against Influenza A virus (A/udorn/307/1972 H3N2) infected in MDCK cells assessed as reduction in viral RNA titer at 4 uM after 36 to 48 hrs by RT-qPCR analysis. Format: functional, organism-based. The essentials: as §2
Data set [13] concerns Influenza A virus. The data set can be described thus: Antiviral activity against Influenza A virus (A/udorn/307/1972 H3N2) infected in MDCK cells assessed as reduction in viral RNA titer at 4 uM after 36 hrs by RT-qPCR analysis. It is filed as functional, organism-based. The essentials:
as §2

The subject of data set [14] is Influenza A virus. Kind of data set: Antiviral activity against Influenza A virus (A/udorn/307/1972 H3N2) infected in MDCK cells assessed as inhibition of viral replication at 4 uM after 36 hrs by hemagglutination assay. Format: functional, organism-based. The essentials:
as §1

Structures are written as SMILES. Activity calls are given as the source filed them. No cut-off for these calls is given here.

On to `O=C(N/N=C(\c1ccccc1)c1ccc2c(c1)CCCC2)c1cc2ccccc2cc1O`, for which the inhibition result in [1] and in [2] was “Active” each time. Also, the Activity entry in data set [3] is listed as “Non-toxic”. Besides, the “fold change (FC)” value in data set [4] is given as 1000.

In the case of `CCC/C(=N\NC(=O)c1cc2ccccc2cc1O)c1ccc2c(c1)CCCC2`, the inhibition entry in data set [5] and in data set [8] was “inactive” each time. In addition, the inhibition result in data set [6] and in data set [7] was “Active” in each case.

For `CC(C)/C(=N\NC(=O)c1cc2ccccc2cc1O)c1ccc2c(c1)CCCC2`, the inhibition result in data set [9] and in [10] was “Active” each time.

In the case of `CN(C)CCC/C(=N\NC(=O)c1cc2ccccc2cc1O)c1ccc2c(c1)CCCC2`, the inhibition result in [11] and in data set [12] was “inactive” each time. Besides, the inhibition result in data set [6] and in data set [7] was “Active” in each case.

With `CC/C(=N\NC(=O)c1cc2ccccc2cc1O)c1ccc2c(c1)CCCC2`, the inhibition entry in data set [9], in [10], in data set [6] and in data set [7] was “Active” each time.

Take `O=C(N/N=C(/c1ccc2c(c1)CCCC2)C1CC1)c1cc2ccccc2cc1O`: the inhibition entry in data set [6] and in data set [7] was “Active” each time.

Turning to `O=C(N/N=C(\CCCCl)c1ccc2c(c1)CCCC2)c1cc2ccccc2cc1O`, the inhibition result in data set [11] and in data set [12] was “inactive” each time. Further, the inhibition result in data set [6] and in data set [7] was “Active” in each case.

Take `O=C(N/N=C(/c1ccc2c(c1)CCCC2)C1CCCC1)c1cc2ccccc2cc1O`: the inhibition result in data set [11], in data set [6], in data set [7] and in data set [12] was “Active” in each case.

For `O=C(N/N=C(/c1ccc2c(c1)CCCC2)C1CCCCC1)c1cc2ccccc2cc1O`, the inhibition entry in data set [11], in data set [7], in [12], in data set [13] and in data set [14] was “Active” throughout.

For the origin of these results see ChEMBL document CHEMBL3098119, “Exploring naphthyl-carbohydrazides as inhibitors of influenza A viruses” (Eur J Med Chem, 2014).
